{"source": "ChEMBL document CHEMBL1124161", "about": "“4-Hydroxy-3-quinolinecarboxamides with antiarthritic and analgesic activities” (J Med Chem, 1988)", "key": {"[1]": {"tested_on": "Mus musculus", "assay": "Analgesic activity against acetic acid induced writhing test in mouse after peroral administration", "format": "functional"}, "[2]": {"tested_on": "Rattus norvegicus", "assay": "Anti-arthritis activity against adjuvant-induced arthritis in rats after peroral administration", "format": "functional", "procedure,_shortened": "(§1)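 Groups of five male Lewis rats, 40–50 days old, given intraplantar injection in right hind paw of 0.6 mg Mycobacterium butyricum in 0.1 mL Bayol 55. Drug given in food from adjuvant day to day 17. Injected and noninjected hind paw volumes measured day 17 against normal controls. ED50 by least-squares curve fitting or Litchfield–Wilcoxon probit.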"}, "[3]": {"tested_on": "Rattus norvegicus", "assay": "Antiinflammatory activity against carrageenan-induced foot edema in rat after peroral administration at 25 mg/kg; IA=Inactive", "format": "functional, organism-based", "parameters": "dose 25 mg/kg"}, "[4]": {"species_on_record": "Rattus norvegicus", "assay": "Antiarthritis activity against adjuvant-induced arthritis in rats", "format": "functional", "procedure,_shortened": "as §1"}, "[5]": {"tested_on": "Mus musculus", "assay": "Analgesic activity against acetic acid induced writhing test in mouse administered po at 100 mg/kg; IA=Inactive", "format": "functional, organism-based", "parameters": "dose 100 mg/kg", "procedure,_shortened": "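Female mice (20–22 g), groups of 10, fasted 7 h; drug given orally 30 min before intraperitoneal injection of 0.2 mL 1% aqueous acetic acid. Stretching/writhing movements counted from minute 5 to 20 after irritant.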"}, "[6]": {"tested_on": "Rattus norvegicus", "assay": "Antiinflammatory activity against carrageenan-induced foot edema in rat after oral administration of 20 mg/kg; IA=Inactive", "format": "functional, organism-based", "parameters": "dose 20 mg/kg"}, "[7]": {"details": "Mus musculus, po, read-out: ED50"}, "[8]": {"details": "Rattus norvegicus, po, read-out: ED50"}}, "note": "Active and inactive are the calls of the source. The calls are words filed in the database; no cut-off is given here.", "data": [{"smiles": "CCC(=O)OC(CC)c1nc2c(C(F)(F)F)cccc2c(O)c1C(=O)Nc1nccs1", "note": "(stereo in doubt; 104)", "values": [{"measurement": "ED50", "setting": "[1]", "result": 15, "unit": "mg/kg"}, {"measurement": "ED50", "setting": "[2]", "result": 0.6, "unit": "mg/kg"}]}, {"smiles": "C[C@H](N)c1nc2c(C(F)(F)F)cccc2c(O)c1C(=O)Nc1nccs1", "values": [{"measurement": "ED50", "setting": "[1]; [7]", "result": 30, "unit": "mg/kg"}, {"measurement": "ED50", "setting": "[2]; [8]", "result": 7, "unit": "mg/kg"}]}, {"smiles": "CCC(OC(=O)c1ccccc1)c1nc2c(C(F)(F)F)cccc2c(O)c1C(=O)Nc1nccs1", "note": "(stereo unspecified)", "values": [{"measurement": "ED50", "setting": "[1]; [7]", "result": "> 100", "unit": "mg/kg"}, {"measurement": "ED50", "setting": "[2]; [8]", "result": "> 5", "unit": "mg/kg"}]}, {"smiles": "O=C(Nc1nccs1)c1c(CCl)nc2c(C(F)(F)F)cccc2c1O", "values": [{"measurement": "ED50", "setting": "[1]; [7]", "result": 25, "unit": "mg/kg"}, {"measurement": "ED50", "setting": "[3]", "result": "inactive"}]}, {"smiles": "CC(O)c1nc2c(C(F)(F)F)cccc2c(O)c1C(=O)Nc1nccs1", "note": "(stereo unspecified)", "values": [{"measurement": "ED50", "setting": "[4]", "result": "≥ 5", "unit": "mg/kg"}, {"measurement": "ED50", "setting": "[1]; [7]", "result": 1.2, "unit": "mg/kg"}]}, {"smiles": "CCC(O)c1nc2c(C(F)(F)F)cccc2c(O)c1C(=O)Nc1nccs1", "note": "(stereo in doubt; 90)", "values": [{"measurement": "ED50", "setting": "[1]", "result": ">20", "unit": "mg/kg"}, {"measurement": "ED50", "setting": "[2]", "result": ">5", "unit": "mg/kg"}]}, {"smiles": "CCC(OC(=O)c1cccnc1)c1nc2c(C(F)(F)F)cccc2c(O)c1C(=O)Nc1nccs1", "note": "(stereo unspecified)", "values": [{"measurement": "ED50", "setting": "[1]; [7]", "result": "> 20", "unit": "mg/kg"}, {"measurement": "ED50", "setting": "[2]; [8]", "result": "> 1", "unit": "mg/kg"}]}, {"smiles": "CCC(OC(C)=O)c1nc2c(C(F)(F)F)cccc2c(O)c1C(=O)Nc1nccs1", "note": "(stereo unspecified)", "values": [{"measurement": "ED50", "setting": "[5]", "result": "inactive"}, {"measurement": "ED50", "setting": "[2]; [8]", "result": 4, "unit": "mg/kg"}]}, {"smiles": "O=C(Nc1nccs1)c1c(C(Cl)Cl)nc2c(Cl)cccc2c1O", "values": [{"measurement": "ED50", "setting": "[1]; [7]", "result": 25, "unit": "mg/kg"}, {"measurement": "ED50", "setting": "[3]", "result": "inactive"}]}, {"smiles": "O=C(Nc1nc2ccccc2s1)c1c(C(Cl)Cl)nc2c(C(F)(F)F)cccc2c1O", "values": [{"measurement": "ED50", "setting": "[1]; [7]", "result": "> 25", "unit": "mg/kg"}, {"measurement": "ED50", "setting": "[3]", "result": "inactive"}]}, {"smiles": "CC(O)c1nc2ccccc2c(O)c1C(=O)Nc1nccs1", "note": "(stereo unspecified)", "values": [{"measurement": "ED50", "setting": "[1]; [7]", "result": "> 100", "unit": "mg/kg"}, {"measurement": "ED50", "setting": "[2]; [8]", "result": "> 5", "unit": "mg/kg"}]}, {"smiles": "CCC(=O)OC(c1nc2c(C(F)(F)F)cccc2c(O)c1C(=O)Nc1ccccn1)C(C)C", "note": "(stereo unspecified)", "values": [{"measurement": "ED50", "setting": "[5]", "result": "inactive"}, {"measurement": "ED50", "setting": "[2]; [8]", "result": 5, "unit": "mg/kg"}]}, {"smiles": "CCC(OC(=O)C(C)(C)C)c1nc2c(C(F)(F)F)cccc2c(O)c1C(=O)Nc1nccs1", "note": "(stereo unspecified)", "values": [{"measurement": "ED50", "setting": "[2]; [8]", "result": 15, "unit": "mg/kg"}]}, {"smiles": "CCC(=O)OC(c1nc2c(C(F)(F)F)cccc2c(O)c1C(=O)Nc1nccs1)C(C)C", "note": "(stereo unspecified)", "values": [{"measurement": "ED50", "setting": "[1]; [7]", "result": "> 100", "unit": "mg/kg"}, {"measurement": "ED50", "setting": "[2]; [8]", "result": "≥ 5", "unit": "mg/kg"}]}, {"smiles": "O=C(Nc1nccs1)c1c(-c2ccccc2)nc2c(C(F)(F)F)cccc2c1O", "values": [{"measurement": "ED50", "setting": "[1]; [7]", "result": 50, "unit": "mg/kg"}, {"measurement": "ED50", "setting": "[6]", "result": "inactive"}]}, {"smiles": "CC(=O)OC(c1nc2c(C(F)(F)F)cccc2c(O)c1C(=O)Nc1nccs1)C(C)C", "note": "(stereo unspecified)", "values": [{"measurement": "ED50", "setting": "[1]; [7]", "result": "> 100", "unit": "mg/kg"}, {"measurement": "ED50", "setting": "[2]; [8]", "result": "≥ 5", "unit": "mg/kg"}]}, {"smiles": "CC[C@H](NC(C)=O)c1nc2c(C(F)(F)F)cccc2c(O)c1C(=O)Nc1nccs1", "values": [{"measurement": "ED50", "setting": "[1]; [7]", "result": 5, "unit": "mg/kg"}, {"measurement": "ED50", "setting": "[2]; [8]", "result": 1.5, "unit": "mg/kg"}]}, {"smiles": "CC(C)C(O)c1nc2c(C(F)(F)F)cccc2c(O)c1C(=O)Nc1nccs1", "note": "(stereo unspecified)", "values": [{"measurement": "ED50", "setting": "[4]", "result": 0.4, "unit": "mg/kg"}, {"measurement": "ED50", "setting": "[1]; [7]", "result": 20, "unit": "mg/kg"}]}, {"smiles": "CCC(OC(=O)/C=C/c1ccccc1)c1nc2c(C(F)(F)F)cccc2c(O)c1C(=O)Nc1nccs1", "note": "(stereo unspecified)", "values": [{"measurement": "ED50", "setting": "[1]; [7]", "result": "> 100", "unit": "mg/kg"}, {"measurement": "ED50", "setting": "[2]; [8]", "result": 10, "unit": "mg/kg"}]}, {"smiles": "CCC(O)c1nc2c(C(F)(F)F)cccc2c(O)c1C(=O)Nc1ccccn1", "note": "(stereo unspecified)", "values": [{"measurement": "ED50", "setting": "[1]; [7]", "result": 20, "unit": "mg/kg"}, {"measurement": "ED50", "setting": "[2]; [8]", "result": "≥ 15", "unit": "mg/kg"}]}, {"smiles": "CCC(O)c1nc2c(C(F)(F)F)cccc2c(O)c1C(=O)Nc1nccs1", "note": "(stereo in doubt; 91)", "values": [{"measurement": "ED50", "setting": "[1]", "result": 1.8, "unit": "mg/kg"}, {"measurement": "ED50", "setting": "[2]", "result": 0.5, "unit": "mg/kg"}]}]}
